From PubChem BioAssay
Sampled rows, rich in hits. Any-hit rate of the full collection: about 3.4%.
AF4-AF9 inh: inhibitors of human MLL-AF4/AF9 interaction; AlphaScreen, biotin-AF4 peptide binding to FLAG-AF9; P42568; inhibition, % at 10 µM; 350,000 compounds, 0.47% hits; AID 651704;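 active = every replicate reaching a set inhibition limit, whatever the replicate mean, cut at about 25% in these data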;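 note: 0% = plate neutral control median and 100% = total signal loss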
ERAP1 HTS inh: blocks human ERAP1 aminopeptidase activity. 340,000 compounds, 0.15% hits. recombinant ERAP1, Leu-AMC fluorescence, 60 min. AID 652197. inhibition, % at 10.7 µM. Q9NZ08;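 active = mean replicate inhibition of at least 30%, or all replicates individually reaching that 30% level; inactive = mean below 30% and not every replicate reaching it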;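 note: 0% = neutral control wells and 100% = L-leucinethiol positive control wells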
S100A4 inh HTS: inhibitors of human S100A4 binding to myosin IIA peptide; P26447; S100A4/TAMRA-MyoIIA peptide fluorescence polarization; inhibition, % at 10.7 µM; 360,000 compounds, 0.14% hits;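 active = mean inhibition of at least 70% across replicates, with every replicate also reaching that level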
Target sequence (P26447 whole entry, looked up): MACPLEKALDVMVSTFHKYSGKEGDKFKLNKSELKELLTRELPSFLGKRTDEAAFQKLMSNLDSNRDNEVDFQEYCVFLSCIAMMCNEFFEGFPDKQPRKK
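Material: S100A4 monomer protein / Buffer or medium: 50 mM HEPES pH 7.2, 10 mM CaCl2, 100 mM KCl / Times: 5 min incubation before reading / Benchmarks: neutral control DMSO, positive control TFP / Reagent: labelled myosin peptide probe, 5 nM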
Ecoli rRNA inh: inhibitors of bacterial rRNA selective over humanized ribosomes | GFP signal change (wild-type ribosome), % (no concentration beside the values) | E. coli WT GFP vs humanized-ribosome RFP mutants, fluorescence, 24 h; hits give low values; DMSO median 0, no signal -100 | AID 720706 | 350,000 compounds, 1.6% hits;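 active = significant combined selectivity score with lowered wild-type GFP, culture density cut under 30%, mutant RFP and density less affected; inactive = any of these conditions unmet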
SIRT5 inh: sirtuin-5 (human) deacylase inhibition. Q9NXA8. Purified SirT5, succinyl-peptide AMC, trypsin-coupled fluorescence. inhibition, % at 15 µM. 330,000 compounds, 1.1% hits. AID 652115; in the data active = inhibition above about 15%
E-sel inducer: E-selectin induction on HUVECs; activation, % at 7.58 µM; HUVEC E-selectin immunofluorescence imaging; normalized: neutral wells 0, TNF-alpha wells 100; AID 686992; 260,000 compounds, 0.37% hits; P16581;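 active = mean E-selectin-positive cell signal at least 10% of the positive control, reached in at least 60% of replicates, without over 20% cell loss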
Target sequence (P16581 whole entry, looked up): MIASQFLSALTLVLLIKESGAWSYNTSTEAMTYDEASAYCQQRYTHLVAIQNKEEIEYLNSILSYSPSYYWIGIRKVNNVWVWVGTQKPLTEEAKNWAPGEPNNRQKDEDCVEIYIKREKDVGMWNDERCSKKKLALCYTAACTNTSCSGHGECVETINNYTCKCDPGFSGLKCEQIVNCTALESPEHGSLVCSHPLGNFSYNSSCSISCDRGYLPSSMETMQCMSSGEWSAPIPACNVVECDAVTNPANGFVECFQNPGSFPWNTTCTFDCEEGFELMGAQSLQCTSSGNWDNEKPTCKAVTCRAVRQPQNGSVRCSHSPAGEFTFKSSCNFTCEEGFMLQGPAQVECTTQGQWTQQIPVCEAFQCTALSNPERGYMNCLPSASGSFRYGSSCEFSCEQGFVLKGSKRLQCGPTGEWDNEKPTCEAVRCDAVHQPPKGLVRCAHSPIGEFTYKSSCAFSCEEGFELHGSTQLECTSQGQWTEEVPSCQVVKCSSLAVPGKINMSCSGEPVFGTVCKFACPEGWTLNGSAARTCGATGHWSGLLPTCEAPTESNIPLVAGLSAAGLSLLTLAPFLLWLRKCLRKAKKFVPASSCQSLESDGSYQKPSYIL
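Read-out: % PE-positive cells | Test system: HUVEC | Doses: One compound dose added by pin transfer | Buffer or medium: EGM-2 over gelatin coat | Signal: Immunofluorescence imaging | Benchmarks: TNF-alpha, DMSO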
* hit, by the source's call; x = no result shown; ! = not active in a repeat.

SMILES | AF4-AF9 inh | ERAP1 HTS inh | S100A4 inh HTS | Ecoli rRNA inh | SIRT5 inh | E-sel inducer
C[C@H](CO)N1C[C@H](C)[C@H](CN(C)S(=O)(=O)c2cccs2)Oc2ccc(NS(=O)(=O)c3ccc(F)cc3)cc2CC1=O | 2.5 | 0.7 | -3.7 | 1.6 | 2.5 | 0.1
CCC(=O)Oc1cccc(C(=O)Nc2cccc(NC(=O)c3ccco3)c2)c1 | 3.8 | -3.7 | -3.6 | -9.3 | -1.2 | 37.5*
COc1ccc(NC(=O)CC2C(=O)N(Cc3cccs3)C(=S)N2C(C)C)cc1 (centres undefined) | -7.0 | x | -7.7 | -16.9 | 31.2* | -0.1
COc1cccc(-c2ccc3n(c2=O)C[C@H]2[C@H](CO)[C@@H](C(=O)N4CCOCC4)N[C@@H]32)c1 | 0.3 | 2.0 | 85.4* | 1.3 | -15.0 | 0.7
CCOc1ccc2ncc(S(=O)(=O)c3ccc(C)cc3)c(N3CCC4(CC3)OCCO4)c2c1 | 11.4 | -0.7 | -1.9 | -2.8 | 0.0 | 140.0*
CC1=CC(C)C(C(=O)O)C(C(=O)O)C1 (centres undefined) | 1.7 | 0.6 | -1.1 | 15.8 | 0.8 | x
O=C(C[C@H]1CC[C@H]2[C@@H](COC[C@@H](O)CN2Cc2ccncc2)O1)NCc1ccncc1 | -4.4 | 1.2 | 3.8 | -1.7 | 3.1 | -0.1
CCCNC(=O)N(C)C[C@@H]1Oc2ncc(-c3ccncc3)cc2C(=O)N([C@H](C)CO)C[C@@H]1C | -3.0 | 32.9*! | 4.7 | 20.5 | 0.4 | -0.3
Cc1onc(-c2c(Cl)cccc2Cl)c1C(=O)NN1CCCCCC1 | 8.7 | 2.8 | 0.2 | -13.2* | -2.4 | -0.2
CN(C)C(=O)C[C@@H]1CC[C@@H]2[C@H](COc3ccc(NC(=O)Nc4cccc(Cl)c4)cc3C(=O)N2C)O1 | 1.6 | 0.7 | -0.5 | -3.3 | 3.9 | 0.3
Cc1ccc2nc(-c3cccc(S(=O)(=O)N4CCCC4)c3)cn2c1 | 0.3 | 2.7 | 2.7 | -0.6 | -4.8 | 0.2
Cc1ccccc1S(=O)(=O)N1CC(=O)N2[C@H](CO)[C@H](c3ccc(C#CCC4CCCC4)cc3)[C@@H]2C1 | -1.7 | -0.6 | 21.1 | 3.9 | 3.7 | -0.4
C[C@@H]1CN([C@@H](C)CO)C(=O)CCCn2cc(nn2)CO[C@H]1CN(C)S(=O)(=O)c1ccc(Oc2ccccc2)cc1 | -0.9 | 0.9 | 82.2*! | -0.2 | -3.0 | -0.1
C[C@H](CO)N1C[C@H](C)[C@H](CN(C)Cc2ccc(C(=O)O)cc2)Oc2ccc(NS(=O)(=O)c3ccccc3)cc2C1=O | -2.7 | 1.4 | -8.0 | -2.9 | 3.4 | 1.4
COc1ccc2c3c([nH]c2c1)[C@@H](CO)N(C(=O)c1ccncc1)CC31CCN(C(=O)C2CCC2)CC1 | -0.9 | -1.2 | 2.9 | 2.5 | -2.4 | 1.2
Cc1cc(N2C(=O)C(O)=C(C(=O)c3ccc(C)o3)C2c2cccc(Cl)c2)no1 (centres undefined) | 0.9 | 2.2 | -4.6 | -13.9 | x | -0.2
CCn1c(SCc2cccc(F)c2)nc2c(c1=O)SCC2 | 8.6 | -1.2 | -3.5 | -35.5* | -3.1 | 2.0
C[C@@H]1CN([C@@H](C)CO)C(=O)c2cc(NC(=O)Cn3cnnn3)ccc2O[C@H]1CN(C)Cc1ccc(Oc2ccccc2)cc1 | 3.7 | -0.2 | -8.5 | -1.2 | 3.1 | 47.8*
N/C(Cc1ccc(Cl)cc1Cl)=N\OC(=O)c1ccc(Br)o1 | -0.2 | 1.4 | -12.3 | -22.3* | -1.4 | 2.9
O=C(N/N=C/c1ccc(OC(F)F)cc1)c1cc[n+]([O-])cc1 | 0.0 | 4.9 | -1.7 | 2.1 | 3.9 | 8.2
CSC(=NS(=O)(=O)c1ccccc1)NNC(=O)c1c(-c2c(Cl)cccc2Cl)noc1C | -2.3 | -4.6 | -5.9 | -20.8* | 1.6 | 0.4
CCCNC(=O)[C@@H]1[C@@H](CO)[C@@H]2Cn3c(ccc(-c4ccccc4)c3=O)[C@@H]2N1C(=O)C1CCC1 | -0.4 | -2.8 | 0.0 | -1.2 | -1.2 | -0.2
Cc1ccc(NC2=C(Cl)C(=O)OC2OC(=O)c2ccccc2)c(C)c1 (centres undefined) | -0.2 | 2.5 | 3.4 | -41.1* | -0.7 | x
C=C(C)CCC(C)N1CCC(n2nccc2NC(=O)CCOc2ccccc2)CC1 (centres undefined) | -0.3 | 0.7 | -26.2 | 18.8 | -1.6 | 43.5*
O=C(Nc1ccc(F)cc1)N[C@H]1CC[C@H](CCNS(=O)(=O)c2cccc(Cl)c2)O[C@H]1CO | -14.4 | 0.5 | -3.5 | -7.2 | -0.3 | 0.4
SMILES | AF4-AF9 inh | ERAP1 HTS inh | S100A4 inh HTS | Ecoli rRNA inh | SIRT5 inh | E-sel inducer
Cc1cccc(C)c1NC(=S)N(Cc1cccs1)C1CCCC1 | 0.1 | -1.8 | -2.4 | 4.9 | 1.3 | 1.0
CCNC(=O)C[C@@H]1CC[C@@H]2[C@@H](COc3ccc(NC(=O)C4CCCCC4)cc3C(=O)N2C)O1 | -1.2 | -0.3 | 15.9 | -0.4 | 2.9 | -0.1
Cc1ccc(S(=O)(=O)N2C[C@@H]3CCCC[C@@H]3[C@@H](C)[C@H]2c2cn(Cc3ccccc3)c3ccccc23)cc1 | -3.7 | 1.1 | -4.4 | 3.9 | -2.6 | 0.1
C/C(=N\NC(=O)COc1ccc(C)cc1Br)c1cc([N+](=O)[O-])cs1 | -2.2 | 0.5 | -1.7 | -23.3* | x | x
OC(Cc1ccccc1)c1ncc(-c2ccc(Cl)cc2)[nH]1 (centres undefined) | -1.1 | -4.8 | 4.7 | -5.7 | -4.1 | 0.3
Cc1ccc(OCCSc2nc3ccccc3n2CC(=O)O)cc1 | -8.3 | 3.7 | -1.7 | -3.2 | 16.5* | x
O=C(OCn1ncc(Br)c(Br)c1=O)c1ccccc1Cl | x | 4.7 | 0.3 | -20.1* | 6.4 | x
O=C(C[C@H]1CC[C@@H]2[C@H](COC[C@@H](O)CN2C(=O)Cc2ccccc2)O1)NC1CCCC1 | 1.0 | -0.3 | 89.6* | -2.2 | -0.2 | -0.1
CCCCCn1c(=N)n(CC(O)COc2ccccc2OC)c2ccccc21 (centres undefined) | 50.0*! | -8.9 | 5.8 | -22.6 | -4.4 | 0.2
C[C@H](CO)N1C[C@H](C)[C@H](CN(C)C(=O)c2ccc(F)cc2)Oc2ncc(-c3ccncc3)cc2C1=O | -3.3 | -1.5 | 4.3 | 3.4 | 1.7 | -0.9
CCn1c(SCC(=O)NCCc2ccccc2)nnc1C(C)C | -0.4 | -1.0 | -2.6 | 10.0 | -5.3 | -0.6
CCCN1CCC(NC(=O)Nc2ccc([N+](=O)[O-])cc2)CC1 | 1.5 | -1.7 | 3.3 | 1.6 | 16.6* | -0.1
C[C@@H]1CN([C@@H](C)CO)C(=O)Cc2cc(NC(=O)CCCN(C)C)ccc2O[C@@H]1CN(C)Cc1ccc(Oc2ccccc2)cc1 | 28.5* | -1.7 | -1.4 | -56.2 | 3.9 | 1.0
C[C@H]1CN([C@@H](C)CO)C(=O)c2cc(N(C)C)ccc2O[C@@H]1CN(C)S(=O)(=O)c1cccs1 | 2.6 | -0.7 | -1.4 | -0.8 | 0.3 | 0.0
O=C(C[C@H]1CC[C@@H]2NC[C@@H](O)COC[C@H]2O1)Nc1ccc(-c2ccccc2)cc1 | x | x | x | 3.2 | x | 0.2
COc1cccc(S(=O)(=O)N[C@H]2C=C[C@H](CC(=O)NCc3ccc(F)cc3)O[C@H]2CO)c1 | -1.4 | 1.1 | -2.7 | -4.5 | 1.4 | -0.3
CCOC(=O)CC1=NN(c2ccccc2)C(=O)/C1=C\c1ccc(N(C)C)cc1 | 0.3 | -0.6 | 3.3 | 8.1 | 112.5* | 0.8
